# Laboratory results from PMC5773961 (British Journal of Pharmacology, 2017).
# Read-outs that look alike come from different tables or passages of the source.
# How the values were obtained:
# [1] = test system: benzodiazepine (BZD) receptor; details: ref Czernik et al., 1982; cited from earlier work
# [2] = test system: αxβ3γ2 (x = 1–5) GABAA receptors; format: cell-based, rat
# Procedure, shortened: (§1)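 Rat α and β3/γ2 subunit mRNA (2.5 ng total) injected into defolliculated stage 5–6 X. laevis oocytes. Ratio α:β3:γ2 was 1:1:5 for α1, α2, α3 and α5, and 3:1:5 for α4. Oocytes held ≥36 h at 18°C in NDE. TEVC was run at −60 mV at room temperature under 6 mL·min−1 NDE perfusion. Per-oocyte GABA EC3–5 co-applied with test compound in 0.1% DMSO final. ≥3 oocytes from two batches.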
# α6β3γ2 GABAA receptors = α6β3γ2 GABAA receptors (Rattus norvegicus, UniProt P30191+P63079); format: cell-based; details: for modulation of GABA EC3–5 currents in screening of compounds 5–9, in words: 10 μM compound, comparable to compound 3
# Procedure, shortened: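 Oocytes (X. laevis, stage 5–6, defolliculated) received 2.5 ng of rat α6:β3:γ2 mRNA at 3:1:5, or γ2‐β3‐α6 triple plus β3‐α6 double concatemer cRNA at 1:1. Incubated ≥36 h at 18°C. TEVC at −60 mV, room temperature. Per-oocyte GABA EC3–5 co-applied with test compound(s) at various concentrations, 0.1% DMSO final. Hill fit for EC50. ≥3 oocytes from two batches.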
# α1β3γ2 GABAA receptors = α1β3γ2 GABAA receptors (Rattus norvegicus, UniProt P62813+P63079); format: cell-based; details: for % modulation of GABA EC3–5 currents: 10 μM compound, control (GABA) = EC3–5
# Procedure, shortened: as §1
# [3] = test system: αxβ3γ2 (x = 1–6) GABAA receptors; format: cell-based, rat
# [4] = Solubility limit in the assay buffer; format: physicochemical; details: aqueous buffer
# α5β3γ2 GABAA receptors = α5β3γ2 GABAA receptors (Rattus norvegicus, UniProt P19969+P63079); format: cell-based
# Procedure, shortened: as §1
# α1β3 receptors = α1β3 receptors (Rattus norvegicus, UniProt P62813+P63079); experiment: Two-electrode voltage clamp, α1β3 versus α1β3γ2 receptors; format: cell-based; details: independence from γ2 subunit
# Procedure, shortened: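 Two-electrode voltage clamp of rat subunit mRNA-injected X. laevis oocytes, ≥36 h at 18°C in NDE (pH 7.5) before recording. Held at −60 mV at room temperature under continuous NDE flow. GABA titrated per oocyte to EC3–5 and co-applied with test compound, 0.1% DMSO final.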
# [5] = test system: αxβ3γ2 (x = 1–5) GABAA receptors; details: non‐α6, αxβ3γ2 receptors; 10 μM; ref Varagic et al., 2013a; cited from earlier work
# α6+/γ2− BZ site = α6+/γ2− BZ site (Rattus norvegicus, UniProt P18508+P30191); experiment: Saturation binding of [3H]Ro15-4513 to rat cerebellar membranes; details: presence of diazepam, rat cerebellum, n=3
# [6] = α6β3γ2, 1 μM compound, control (GABA) = EC3–5
# Chain of α6β3γ2 GABAA receptors (P30191 20-453): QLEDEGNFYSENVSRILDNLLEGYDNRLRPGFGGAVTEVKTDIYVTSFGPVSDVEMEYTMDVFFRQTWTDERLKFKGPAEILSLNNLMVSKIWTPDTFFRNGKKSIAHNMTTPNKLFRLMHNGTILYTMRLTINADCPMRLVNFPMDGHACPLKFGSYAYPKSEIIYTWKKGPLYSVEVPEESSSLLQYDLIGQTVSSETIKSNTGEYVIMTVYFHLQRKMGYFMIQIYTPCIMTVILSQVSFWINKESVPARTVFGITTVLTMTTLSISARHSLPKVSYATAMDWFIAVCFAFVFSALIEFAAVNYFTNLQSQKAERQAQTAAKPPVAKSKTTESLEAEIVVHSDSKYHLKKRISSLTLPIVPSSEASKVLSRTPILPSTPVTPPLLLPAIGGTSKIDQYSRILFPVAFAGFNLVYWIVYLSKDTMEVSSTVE
# Chain of α6β3γ2 GABAA receptors (P63079 26-473): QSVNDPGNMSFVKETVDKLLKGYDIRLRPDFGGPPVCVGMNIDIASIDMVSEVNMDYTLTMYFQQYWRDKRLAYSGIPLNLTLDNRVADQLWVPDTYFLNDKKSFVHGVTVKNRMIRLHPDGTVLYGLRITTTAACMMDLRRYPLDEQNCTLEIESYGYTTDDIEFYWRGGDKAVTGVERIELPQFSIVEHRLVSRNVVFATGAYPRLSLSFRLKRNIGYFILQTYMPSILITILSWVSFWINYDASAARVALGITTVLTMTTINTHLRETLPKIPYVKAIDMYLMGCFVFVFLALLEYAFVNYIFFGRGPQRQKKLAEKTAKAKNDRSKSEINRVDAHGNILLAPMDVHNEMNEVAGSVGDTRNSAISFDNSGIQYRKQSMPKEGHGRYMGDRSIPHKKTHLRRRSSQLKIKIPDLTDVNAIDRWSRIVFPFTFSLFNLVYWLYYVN
# Chain of α6β3γ2 GABAA receptors (P18508 39-466 partner): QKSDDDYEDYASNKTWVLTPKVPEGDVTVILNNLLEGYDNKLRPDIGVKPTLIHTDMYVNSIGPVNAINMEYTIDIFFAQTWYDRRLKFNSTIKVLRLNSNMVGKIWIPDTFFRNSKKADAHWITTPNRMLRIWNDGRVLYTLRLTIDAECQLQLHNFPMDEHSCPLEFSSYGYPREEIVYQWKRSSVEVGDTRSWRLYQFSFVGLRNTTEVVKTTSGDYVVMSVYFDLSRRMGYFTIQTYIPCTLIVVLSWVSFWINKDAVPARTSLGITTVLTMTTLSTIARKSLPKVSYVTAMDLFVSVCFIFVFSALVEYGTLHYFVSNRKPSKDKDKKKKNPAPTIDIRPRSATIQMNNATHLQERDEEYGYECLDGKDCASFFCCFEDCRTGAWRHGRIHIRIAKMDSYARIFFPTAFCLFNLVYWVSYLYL
# Chain of α1β3γ2 GABAA receptors (P62813 28-455): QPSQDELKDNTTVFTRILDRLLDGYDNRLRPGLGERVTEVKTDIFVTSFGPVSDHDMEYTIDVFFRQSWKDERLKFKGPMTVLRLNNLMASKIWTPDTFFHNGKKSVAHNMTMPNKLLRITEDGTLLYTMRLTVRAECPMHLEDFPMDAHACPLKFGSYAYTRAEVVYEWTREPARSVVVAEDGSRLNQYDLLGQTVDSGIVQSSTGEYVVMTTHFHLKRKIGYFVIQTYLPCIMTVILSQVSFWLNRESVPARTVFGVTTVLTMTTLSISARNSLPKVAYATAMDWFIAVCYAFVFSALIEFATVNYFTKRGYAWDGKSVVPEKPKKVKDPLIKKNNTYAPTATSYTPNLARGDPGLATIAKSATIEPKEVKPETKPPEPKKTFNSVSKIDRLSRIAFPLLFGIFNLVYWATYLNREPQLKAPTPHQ
# Chain of α1β3γ2 GABAA receptors (P63079 26-473): as the sequence (P63079 26-473) above
# Chain of α1β3γ2 GABAA receptors (P18508 39-466 partner): as the sequence (P18508 39-466 partner) above
# Chain of α1β3 receptors (P62813 28-455): as the sequence (P62813 28-455) above
# Chain of α1β3 receptors (P63079 26-473): as the sequence (P63079 26-473) above
# Chain of α6+/γ2− BZ site (P30191 20-453): as the sequence (P30191 20-453) above
# Chain of α6+/γ2− BZ site (P18508 39-466): as the sequence (P18508 39-466 partner) above
# Chain of α5β3γ2 GABAA receptors (P19969 32-464 limits assumed): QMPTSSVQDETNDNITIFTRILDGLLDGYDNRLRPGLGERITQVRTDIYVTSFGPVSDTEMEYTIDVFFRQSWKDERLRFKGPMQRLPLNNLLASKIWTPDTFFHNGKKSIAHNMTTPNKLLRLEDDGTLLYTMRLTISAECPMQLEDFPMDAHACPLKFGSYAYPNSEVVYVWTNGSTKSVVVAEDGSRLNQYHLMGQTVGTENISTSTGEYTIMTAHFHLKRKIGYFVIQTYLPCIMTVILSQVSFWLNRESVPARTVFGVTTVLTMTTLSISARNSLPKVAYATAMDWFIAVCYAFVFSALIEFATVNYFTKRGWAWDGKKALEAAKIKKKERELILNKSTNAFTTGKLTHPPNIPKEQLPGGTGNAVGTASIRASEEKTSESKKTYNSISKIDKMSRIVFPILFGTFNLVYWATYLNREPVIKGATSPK
# Chain of α5β3γ2 GABAA receptors (P63079 26-473): as the sequence (P63079 26-473) above
# Chain of α5β3γ2 GABAA receptors (P18508 39-466 partner): as the sequence (P18508 39-466 partner) above
compound,measurement,setting,value
O=C1C2C=Nc3ccccc3C2=NN1c1ccccc1 (stereo not shown) [CGS8216],concentrations displacing [3H]‐flunitrazepam and [3H]‐diazepam binding,[1],subnanomolar
"COc1cccc(-n2nc3c4cc(Cl)ccc4[nH]cc-3c2=O)c1 [Compound 3, 8‐chloro‐2‐(3‐methoxyphenyl)‐2H,3H,5H‐pyrazolo[4,3‐c]quinolin‐3‐one]",modulatory activity,[2],completely abolished
same,EC50,α6β3γ2 GABAA receptors,3100 nM
same,% modulation of GABA EC3–5 currents,"α6β3γ2 GABAA receptors; α6β3γ2, 10 μM compound concentration, control GABA EC3–5 = 100%",around 300%
same,type of modulation,α1β3γ2 GABAA receptors,null (silent) modulator
same,effect on positive GABA current modulation by compound 2 (1 μM),α1β3γ2 GABAA receptors; co-application of 10 and 30 μM,reduced the modulatory effect of compound 2
"COc1ccccc1-n1nc2c3cc(Cl)ccc3[nH]cc-2c1=O [Compound 4, 8‐chloro‐2‐(2‐methoxyphenyl)‐2H,3H,5H‐pyrazolo[4,3‐c]quinolin‐3‐one]",positive allosteric modulation (PAM) activity,[3],abolished any positive allosteric modulation (PAM) activity
same,effect on modulation elicited by compound 3 (3 μM),"α6β3γ2 GABAA receptors; α6β3γ2, co-application up to 30 μM",unable to abolish the modulatory effect
same,solubility,[4],30 µM
same,modulatory activity,α5β3γ2 GABAA receptors,weak negative modulatory activity
"Cc1cccc(-n2nc3c4cc(Cl)ccc4[nH]cc-3c2=O)c1 [Compound 5, 8‐chloro‐2‐(3‐methylphenyl)‐2H,3H,5H‐pyrazolo‐[4,3‐c]quinolin‐3‐one]",% modulation of GABA EC3–5 currents,α6β3γ2 GABAA receptors; [6],more than 150%
same,"modulation of GABA EC3–5 currents in screening of compounds 5–9, in words",α6β3γ2 GABAA receptors; α6β3γ2,strongest modulation
same,% modulation of GABA EC3–5 currents,α1β3γ2 GABAA receptors,210.7 ± 17%
same,modulatory effects in α1β3γ2 and α1β3,α1β3 receptors,overlapping
"Nc1cccc(-n2nc3c4cc(Cl)ccc4[nH]cc-3c2=O)c1 [Compound 8, 2‐(3‐aminophenyl)‐8‐chloro‐2H,3H,5H‐pyrazolo[4,3‐c]quinolin‐3‐one]","modulation of GABA EC3–5 currents in screening of compounds 5–9, in words",α6β3γ2 GABAA receptors; α6β3γ2,strongest modulation
"O=C(O)c1cccc(-n2nc3c4cc(Cl)ccc4[nH]cc-3c2=O)c1 [Compound 9, 3‐(8‐chloro‐3‐oxo‐2H,3H,5H‐pyrazolo[4,3‐c]quinolin‐2‐yl)benzoic acid]",% modulation of GABA EC3–5 currents,α6β3γ2 GABAA receptors; [6],more than 150%
same,"modulation of GABA EC3–5 currents in screening of compounds 5–9, in words",α6β3γ2 GABAA receptors; α6β3γ2,strongest modulation
same,type of modulation,α1β3γ2 GABAA receptors,negative allosteric modulation
same,% modulation of GABA EC3–5 currents,α1β3γ2 GABAA receptors,17.9 ± 7.4%
same,modulatory effects in α1β3γ2 and α1β3,α1β3 receptors,overlapping
COc1ccc(-n2nc3c4ccc(OC)cc4[nH]cc-3c2=O)cc1 [PZ‐II‐029],"residual modulatory activity, % of control GABA currents",[5],roughly 200%
CCOC(=O)c1ncn2c1CN(C)C(=O)c1cc(N=[N+]=[N-])ccc1-2 [[3H]Ro15-4513],Kd,α6+/γ2− BZ site,1.4 ± 0.1 nM
